Results taken from ChEMBL document CHEMBL4364284, “Design, Synthesis, and Efficacy Testing of Nitroethylene- and 7-Nitrobenzoxadiazol-Based Flavodoxin Inhibitors against Helicobacter pylori Drug-Resistant Clinical Strains and in Helicobacter pylori-Infected Mice” (J Med Chem, 2019).
Values after ≈ are worked out from the molar mass of the structure shown. Active and inactive are the calls of the source. No cut-off for these calls is given here.

Experiments:
[1] = Cytotoxicity against human HeLa cells assessed as reduction in cell viability by XTT assay; assay type: cell-based; conditions: read-out: MCC50
Outline: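 HeLa cells grown in DMEM with 10% FBS, penicillin and streptomycin at 37 °C, 5% CO2; 30 000 cells/well. XTT viability read at 450 and 650 nm. MCC50 (50% lysis) came from viability-versus-concentration curves. Two experiments, each in triplicate.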

[2] = molecular target: T1, Flavodoxin (Helicobacter pylori (strain ATCC 700392 / 26695) (Campylobacter pylori)) (UniProt O25776); experiment: Inhibition of flavodoxin in Helicobacter pylori SS1 assessed as reduction in bacterial growth measured after 48 hrs by resazurin staining-based microdilution method
T1 sequence (whole entry): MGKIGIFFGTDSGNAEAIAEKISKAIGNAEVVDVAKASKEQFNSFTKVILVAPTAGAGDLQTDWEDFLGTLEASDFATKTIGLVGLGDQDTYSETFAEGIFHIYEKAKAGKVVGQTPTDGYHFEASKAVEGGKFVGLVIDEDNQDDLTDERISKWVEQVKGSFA
Outline: (§1)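 Broth microdilution in brain heart infusion with 4% FBS. Inoculum diluted to OD600 0.01. Two-fold dilutions from a DMSO stock cover 64–0.031 μg/mL, with DMSO ≤1% v/v. Incubated 48 h at 37 °C under microaerophilic conditions. MIC is the lowest concentration giving complete growth inhibition, read by resazurin colour change and confirmed by spotting on blood agar. Run twice in triplicate.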

[3] = molecular target: T1, Flavodoxin (Helicobacter pylori (strain ATCC 700392 / 26695) (Campylobacter pylori)); experiment: Inhibition of flavodoxin in Mnz-resistant Helicobacter pylori NCTC 11637 ATCC 43504 assessed as reduction in bacterial growth measured after 48 hrs by resazurin staining-based microdilution method; conditions: Helicobacter pylori NCTC 11637 = CCUG 17874 = ATCC 43504; outline: as §1
[4] = molecular target: T1, Flavodoxin (Helicobacter pylori (strain ATCC 700392 / 26695) (Campylobacter pylori)); experiment: Inhibition of flavodoxin in Helicobacter pylori ATCC 700392 26695 assessed as reduction in bacterial growth measured after 48 hrs by resazurin staining-based microdilution method; conditions: Helicobacter pylori 26695; outline: as §1
[5] = Therapeutic index, ratio of MCC50 for human HeLa cells to MIC for inhibition of flavodoxin in Helicobacter pylori SS1 assessed as reduction in bacterial growth; assay type: toxicity; conditions: HeLa cells versus Helicobacter pylori SS1, read-out: TI
Outline: (§2)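 TI is MCC50/MIC. For MCC50, HeLa cells (30 000/well, DMEM with 10% FBS) were exposed to compound at 25–1000 μM final. Viability by XTT at 450/650 nm; MCC50 is the concentration giving 50% lysis from viability curves. Run twice in triplicate.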

[6] = Therapeutic index, ratio of MCC50 for human HeLa cells to MIC for inhibition of flavodoxin in Mnz-resistant Helicobacter pylori NCTC 11637 ATCC 43504 assessed as reduction in bacterial growth; assay type: toxicity; conditions: read-out: TI; outline: as §2
[7] = Therapeutic index, ratio of MCC50 for human HeLa cells to MIC for inhibition of flavodoxin in Helicobacter pylori ATCC 700392 26695 assessed as reduction in bacterial growth; assay type: toxicity; conditions: HeLa cells versus Helicobacter pylori ATCC 700392 26695, read-out: TI; outline: as §2
[8] = molecular target: T1, Flavodoxin (Helicobacter pylori (strain ATCC 700392 / 26695) (Campylobacter pylori)); experiment: Inhibition of flavodoxin in metronidazole-resistant Helicobacter pylori isolate 1 assessed as reduction in bacterial growth measured after 48 hrs by resazurin staining-based microdilution method
Outline: (§3)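 Clinical isolates from gastric biopsies of patients who failed ≥2 therapies; resistance classified by EUCAST breakpoints. […] Read by resazurin colour change as the lowest concentration giving complete growth inhibition.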

[9] = molecular target: T1, Flavodoxin (Helicobacter pylori (strain ATCC 700392 / 26695) (Campylobacter pylori)); experiment: Inhibition of flavodoxin in metronidazole-resistant Helicobacter pylori isolate 2 assessed as reduction in bacterial growth measured after 48 hrs by resazurin staining-based microdilution method; outline: as §3
[10] = molecular target: T1, Flavodoxin (Helicobacter pylori (strain ATCC 700392 / 26695) (Campylobacter pylori)); experiment: Inhibition of flavodoxin in clarithromycin/metronidazole-resistant Helicobacter pylori isolate 4 assessed as reduction in bacterial growth measured after 48 hrs by resazurin staining-based microdilution method; outline: as §3
[11] = molecular target: T1, Flavodoxin (Helicobacter pylori (strain ATCC 700392 / 26695) (Campylobacter pylori)); experiment: Inhibition of flavodoxin in rifampicin-resistant Helicobacter pylori isolate 5 assessed as reduction in bacterial growth measured after 48 hrs by resazurin staining-based microdilution method; outline: as §3
[12] = molecular target: T1, Flavodoxin (Helicobacter pylori (strain ATCC 700392 / 26695) (Campylobacter pylori)); experiment: Inhibition of flavodoxin in clarithromycin/metronidazole-resistant Helicobacter pylori isolate 6 assessed as reduction in bacterial growth measured after 48 hrs by resazurin staining-based microdilution method
[13] = Therapeutic index, ratio of MCC50 for human HeLa cells to MIC for inhibition of flavodoxin in metronidazole-resistant Helicobacter pylori isolate 1 assessed as reduction in bacterial growth; assay type: toxicity; conditions: read-out: TI; outline: as §2
[14] = Therapeutic index, ratio of MCC50 for human HeLa cells to MIC for inhibition of flavodoxin in metronidazole-resistant Helicobacter pylori isolate 2 assessed as reduction in bacterial growth; assay type: toxicity; conditions: read-out: TI; outline: as §2
[15] = Therapeutic index, ratio of MCC50 for human HeLa cells to MIC for inhibition of flavodoxin in metronidazole-resistant Helicobacter pylori isolate 3 assessed as reduction in bacterial growth; assay type: toxicity; conditions: read-out: TI; outline: as §2
[16] = Therapeutic index, ratio of MCC50 for human HeLa cells to MIC for inhibition of flavodoxin in clarithromycin/metronidazole-resistant Helicobacter pylori isolate 4 assessed as reduction in bacterial growth; assay type: toxicity; conditions: read-out: TI; outline: as §2
[17] = Therapeutic index, ratio of MCC50 for human HeLa cells to MIC for inhibition of flavodoxin in rifampicin-resistant Helicobacter pylori isolate 5 assessed as reduction in bacterial growth; assay type: toxicity; conditions: read-out: TI; outline: as §2
[18] = Therapeutic index, ratio of MCC50 for human HeLa cells to MIC for inhibition of flavodoxin in clarithromycin/metronidazole-resistant Helicobacter pylori isolate 6 assessed as reduction in bacterial growth; assay type: toxicity; conditions: read-out: TI; outline: as §2
[19] = Toxicity in NMRI mouse infected with Helicobacter pylori SS1 assessed as change in body weight at 10 to 20 mg/100g, po administered daily via gavage for 8 days starting from 1 week post-infection; assay type: organism-based; conditions: in vivo
Outline: (§4)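 Female 6-week-old SPF NMRI mice infected orogastrically with Hp SS1 on days 1 and 3. Compound in 5–10% DMSO/olive oil (100 μL) given by daily oral gavage for 8 days from day 8. Body weight and appetite were monitored during treatment; infected controls received vehicle alone.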

[20] = Toxicity in NMRI mouse infected with Helicobacter pylori SS1 assessed as change in appetite at 10 to 20 mg/100g, po administered daily via gavage for 8 days starting from 1 week post-infection; assay type: organism-based; conditions: in vivo; outline: as §4
[21] = Toxicity in NMRI mouse assessed as change in body weight at 10 to 20 mg/100g, po administered daily via gavage for 8 days; assay type: organism-based; conditions: in vivo, 192 h
[22] = molecular target: T1, Flavodoxin (Helicobacter pylori (strain ATCC 700392 / 26695) (Campylobacter pylori)); experiment: Binding affinity to Helicobacter pylori flavodoxin by thermal upshift assay
[23] = molecular target: T1, Flavodoxin (Helicobacter pylori (strain ATCC 700392 / 26695) (Campylobacter pylori)); experiment: Binding affinity to Helicobacter pylori flavodoxin by isothermal titration calorimetric method
Escherichia coli = experiment: Effect on growth of Escherichia coli DH5[alpha] after 48 hrs by resazurin-dye based microdilution assay; assay type: organism-based
Staphylococcus aureus = experiment: Effect on growth of Staphylococcus aureus ATCC 1228 after 48 hrs by resazurin-dye based microdilution assay; assay type: organism-based
[24] = Stability of the compound in DMSO-d6 at pH 1 incubated for 19 hrs under shaking condition by 1H-NMR analysis; assay type: physicochemical; conditions: pH 1, 19 h
[25] = Toxicity in NMRI mouse infected with Helicobacter pylori SS1 assessed as change in appetite at 1 to 20 mg/100g, po administered daily via gavage for 8 days starting from 1 week post-infection; assay type: organism-based; conditions: in vivo
Outline: (§5)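 Compound in 5–10% DMSO/olive oil (100 μL) given by daily oral gavage for 8 days from day 8. Body weight and appetite were monitored during treatment; infected controls received vehicle alone.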

[26] = Toxicity in NMRI mouse infected with Helicobacter pylori SS1 assessed as change in body weight at 1 to 20 mg/100g, po administered daily via gavage for 8 days starting from 1 week post-infection; assay type: organism-based; conditions: in vivo; outline: as §5
[27] = Toxicity in NMRI mouse assessed as change in body weight at 1 to 20 mg/100g, po administered daily via gavage for 8 days; assay type: organism-based; conditions: in vivo, 192 h
Helicobacter pylori [28] = experiment: Antibacterial activity against Helicobacter pylori SS1 infected in NMRI mouse assessed as bacterial eradication at 10 mg/100g, po administered daily via gavage for 8 days starting from 1 week post-infection and measured 8 days post-last dose relative to control; assay type: functional
Outline: (§6)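 From day 8, 100 μL compound in 5–10% DMSO/95–90% olive oil by daily oral gavage for 8 days. Infected controls got vehicle. Killed day 24; stomach homogenates plated 5 days at 37 °C microaerophilic; CFU/g tissue versus control. Mann-Whitney U and unpaired t tests, p ≤ 0.05.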

Helicobacter pylori [29] = experiment: Antibacterial activity against Helicobacter pylori SS1 infected in NMRI mouse assessed as bacterial eradication at 20 mg/100g, po administered daily via gavage for 8 days starting from 1 week post-infection and measured 8 days post-last dose relative to control; assay type: functional; outline: as §6
Helicobacter pylori [30] = experiment: Antibacterial activity against Helicobacter pylori SS1 infected in NMRI mouse assessed as reduction in gastric colonization at 1 to 20 mg/100g, po administered daily via gavage for 8 days starting from 1 week post-infection and measured 8 days post-last dose; assay type: functional, organism-based
Outline: as §6, with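 “Female 6-week-old SPF NMRI mice, seven per condition, infected orogastrically on days 1 and 3 with 100 μL Hp SS1 (5 × 10^8 CFU/mL). From” for “From”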

Compound	CC50 [1]	MIC [2]	MIC [3]	MIC [4]	selectivity ratio [5]	selectivity ratio [6]	selectivity ratio [7]	selectivity ratio [13]	selectivity ratio [14]	selectivity ratio [15]	selectivity ratio [16]	selectivity ratio [17]	selectivity ratio [18]	Activity [22]	Activity [23]	Activity (Escherichia coli)	Activity (Staphylococcus aureus)	other results
COc1ccc(CSc2cc(Cl)c(N)c3nonc23)cc1	> 1 mM	5.9 µM (≈ 1.9 µg/mL)	11.8 µM (≈ 3.8 µg/mL)	5.9 µM (≈ 1.9 µg/mL)	> 170	> 85	> 170	161	322	10	80	40	322	Active	Active	Non-Toxic	Non-Toxic	inhibition [8]: Active; inhibition [9]: Active; inhibition [10]: Active; inhibition [11]: Active; inhibition [12]: Active; Activity [19]: Non-Toxic; Activity [20]: Non-Toxic; Activity [21]: Non-Toxic
COc1ccc(C[S+]([O-])c2ccc(N)c3nonc23)cc1 (centres undefined)	> 1 mM	105 µM (≈ 31.9 µg/mL)	53 µM (≈ 16.1 µg/mL)	26 µM (≈ 7.89 µg/mL)	> 9.5	> 19	> 39	9.5	9.5	9.5	9.5	9.5	9.5	Active	Active	Non-Toxic	Non-Toxic	Stability [24]: Stable; Activity [25]: Non-Toxic; Activity [26]: Non-Toxic; Activity [27]: Non-Toxic; Activity (Helicobacter pylori [28]): 5%; Activity (Helicobacter pylori [29]): 60%; Activity (Helicobacter pylori [30]): Active
